Reference: ChEMBL document CHEMBL1148287, “Design of potent, selective, and orally bioavailable inhibitors of cysteine protease cathepsin k” (J Med Chem, 2004)

Legend:
[1] = Selectivity ratio between IC50 against Cathepsin S and IC50 against Cathepsin K
Procedure, shortened: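 Recombinant human cathepsin S was run with Cbz-Val-Val-Arg-AMC at 10 μM final (Km >100 μM); human cathepsin K used Cbz-Phe-Arg-AMC at 10 μM. Both were in pH 5.5 sodium acetate with 10 mM DTT, 120 mM NaCl and 10% DMSO at 30 °C, with AMC fluorescence progress curves over 2.3 h. The ratio was taken from the fitted IC50s.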

[2] = target: Cathepsin (H and K) (Homo sapiens) (UniProt P09668+P43235); test: Selectivity for Cathepsins H and K, ratio of IC50; format: protein assay
Procedure, shortened: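 Human liver cathepsin H was run with L-Arg-β-naphthalamide at 50 μM final (Km 195 μM), read at ex 340/em 420. Human cathepsin K used Cbz-Phe-Arg-AMC at 10 μM, read at ex 360/em 440. Both were at pH 5.5 with DTT/NaCl and 10% DMSO at 30 °C, with 2.3 h progress curves. IC50s were fitted from rate vs [I] and ratioed.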

[3] = Compound was tested for its cell permeability in the Madin-Darby canine kidney cell monolayer transport assay; format: ADME, Canis lupus familiaris; settings: dog, MDCK; read-out: Activity
[4] = Selectivity as ratio between IC50 against Cathepsin B and IC50 against Cathepsin K
Procedure, shortened: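 Human liver cathepsin B and recombinant human cathepsin K were each run with Cbz-Phe-Arg-AMC at 10 μM final (Km 400 and 70 μM). Both used pH 5.5 acetate/DTT/NaCl buffer, 10% DMSO, 30 °C and a 2.3 h fluorescence progress-curve read (ex 360/em 440). IC50s were fitted from rate vs [I], and the ratio of the two IC50s was taken.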

[5] = target: T1, Cathepsin K (Rattus norvegicus, UniProt O35186); test: Inhibition of cysteine protease cathepsin K of rat
T1 sequence (O35186 whole entry): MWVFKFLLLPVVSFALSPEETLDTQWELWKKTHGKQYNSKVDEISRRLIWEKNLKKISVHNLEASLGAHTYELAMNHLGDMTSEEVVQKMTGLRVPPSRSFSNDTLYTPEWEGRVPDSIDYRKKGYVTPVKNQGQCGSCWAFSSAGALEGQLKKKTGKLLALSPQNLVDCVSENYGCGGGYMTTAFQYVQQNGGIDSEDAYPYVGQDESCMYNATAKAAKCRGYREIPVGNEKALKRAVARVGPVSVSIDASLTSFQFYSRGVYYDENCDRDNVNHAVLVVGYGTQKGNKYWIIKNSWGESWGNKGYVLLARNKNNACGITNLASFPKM

[6] = Selectivity as ratio between IC50 against Cathepsin L and IC50 against Cathepsin K
Procedure, shortened: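 Both assays used pH 5.5 acetate/DTT/NaCl, 10% DMSO, 30 °C and AMC fluorescence progress curves over 2.3 h. IC50s were fitted from rate vs [I] and taken as a ratio.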

[7] = target: T2, Cathepsin K (Homo sapiens, UniProt P43235); test: Concentration required to inhibit 50% of cysteine protease cathepsin K of human
T2 sequence (P43235 whole entry): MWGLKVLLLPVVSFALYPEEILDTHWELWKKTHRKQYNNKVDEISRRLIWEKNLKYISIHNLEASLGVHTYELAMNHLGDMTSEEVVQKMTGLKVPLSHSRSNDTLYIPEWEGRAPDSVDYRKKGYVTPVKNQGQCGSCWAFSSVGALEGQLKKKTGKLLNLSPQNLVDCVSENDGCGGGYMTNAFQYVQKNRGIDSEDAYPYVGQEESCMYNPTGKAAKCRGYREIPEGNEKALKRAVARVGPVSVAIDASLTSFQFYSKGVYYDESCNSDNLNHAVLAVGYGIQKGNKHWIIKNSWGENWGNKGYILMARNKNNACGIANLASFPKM
Procedure, shortened: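 Reactions were started by adding inhibitor plus substrate to enzyme. AMC fluorescence (ex 360/em 440) progress curves were followed over 2.3 h at varied inhibitor concentrations. IC50 was fitted as rate = Vmax/(1+[I]/IC50).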

[8] = organism: Homo sapiens; test: Selectivity as ratio between IC50 against Cathepsin V and IC50 against Cathepsin K
Procedure, shortened: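 Conditions were pH 5.5 acetate buffer with 10 mM DTT, 120 mM NaCl and 10% DMSO at 30 °C, with fluorescence progress curves over 2.3 h. The IC50 fits gave the ratio.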

[9] = Percent instability was measured by Rat S9 liver […] metabolism assay, in vitro; format: ADME, Liver S9 fraction; settings: read-out: Activity
Procedure, shortened: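 Rat S9 liver metabolism, read as % metabolized after 1 h incubation at 37 °C, run in duplicate.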

[10] = Maximum time required to achieve Cmax was determined in rat; format: ADME, organism-based; settings: in vivo
Procedure, shortened: (§1)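 Rats were dosed iv into the femoral vein at 5 mg/kg or orally at 10 mg/kg, from a solution in 15% solutol/citrate buffer/0.1% ascorbic acid, pH 3.5. Blood was drawn from a jugular cannula before dosing and at 0.03–24 h, then clotted to serum. Samples were acetonitrile-precipitated with internal standard and analysed by LC-MS/MS (MRM). Parameters came from noncompartmental analysis.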

[11] = Peak plasma concentration in rat; format: ADME, organism-based; procedure, shortened: as §1
[12] = Bioavailability in rat; format: ADME, organism-based; settings: in vivo; procedure, shortened: as §1
[13] = Area Under plasma concentration time curve in rat upon peroral administration; format: ADME, organism-based; settings: po; procedure, shortened: as §1
[14] = Half-life in rat; format: ADME, organism-based; settings: in vivo; procedure, shortened: as §1

Cathepsin (H and K) (Homo sapiens), sequence (P09668 whole entry, looked up, one chain of several): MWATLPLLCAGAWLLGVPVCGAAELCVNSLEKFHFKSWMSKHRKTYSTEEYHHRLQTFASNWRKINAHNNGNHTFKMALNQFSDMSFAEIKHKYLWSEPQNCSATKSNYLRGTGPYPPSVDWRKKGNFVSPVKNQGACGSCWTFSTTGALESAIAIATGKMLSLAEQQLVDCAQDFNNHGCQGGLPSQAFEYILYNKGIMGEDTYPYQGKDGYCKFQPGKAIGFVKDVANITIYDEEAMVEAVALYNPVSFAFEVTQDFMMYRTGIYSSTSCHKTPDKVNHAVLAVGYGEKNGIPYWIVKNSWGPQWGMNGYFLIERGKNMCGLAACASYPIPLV

| SMILES | Ratio [1] | Ratio [4] | IC50 [5] [µM] | Ratio [6] | IC50 [7] [µM] | Ratio [8] | other results |
| --- | --- | --- | --- | --- | --- | --- | --- |
| CCCC[C@H](NC(=O)OC(C(C)C)C(C)C)C(=O)C(=O)Nc1[nH]ncc1C | 1.7 | 1100 | 0.0055 | 26 | 0.00047 | 14 | Ratio [2]: 2100; Papp [3]: 370 nm/s; metabolised [9]: 68% |
| CCCC[C@H](NC(=O)OC(C(C)C)C(C)C)C(=O)C(=O)Nc1ccnn1-c1ccccn1 | 8.3 | > 200 | 1.2 | 40 | 0.062 | 19 | – |
| CCCC[C@H](NC(=O)OC(C(C)C)C(C)C)C(=O)C(=O)Nc1ccnn1C | 91 | > 400 | 1.7 | 250 | 0.032 | 50 | Tmax [10]: 0.633 h; Cmax [11]: 0.97 µg/mL; Ratio [2]: > 400; bioavailability [12]: 28%; Papp [3]: 490 nm/s; AUC [13]: 1.8 µg·h/mL; half-life [14]: 4 h; metabolised [9]: 99% |
| CCCC[C@H](NC(=O)OC(C(C)C)C(C)C)C(=O)C(=O)NCc1cccs1 | – | – | – | – | 0.0092 | – | – |
| CCCC[C@H](NC(=O)OC(C(C)C)C(C)C)C(=O)C(=O)Nc1[nH]ncc1Br | 4.2 | – | – | – | 0.00024 | – | – |
| CCCC[C@H](NC(=O)OC(C(C)C)C(C)C)C(=O)C(=O)Nc1cc(C)n[nH]1 | – | – | – | – | 0.00071 | – | – |
| CCCC[C@H](NC(=O)OC(C(C)C)C(C)C)C(=O)C(=O)Nc1cc(-c2ccccc2)[nH]n1 | 7 | 520 | – | 25 | – | 20 | Ratio [2]: 18 |
| CCCC[C@H](NC(=O)OC(C(C)C)C(C)C)C(=O)C(=O)Nc1cc(-c2ccccc2)n[nH]1 | – | – | 0.012 | – | 0.00065 | – | – |
| CCCC[C@H](NC(=O)OC(C(C)C)C(C)C)C(=O)C(=O)Nc1[nH]ncc1-c1ccccc1 | 4.1 | 1200 | 0.0018 | 25 | 0.00021 | 9.1 | Ratio [2]: 1700 |

More lines, in order of falling IC50 [7], values ahead:

| Ratio [1] | Ratio [4] | IC50 [5] [µM] | Ratio [6] | IC50 [7] [µM] | Ratio [8] | SMILES | other results |
| --- | --- | --- | --- | --- | --- | --- | --- |
| – | – | – | – | 12 | – | CC(C)C(OC(=O)NCC(=O)C(=O)NCc1cccs1)C(C)C | – |
| – | – | 1.5 | – | 0.026 | – | CCCC[C@H](NC(=O)OC(C(C)C)C(C)C)C(=O)C(=O)Nc1ccnn1CC | – |
| – | – | – | – | 0.024 | – | CC(C)C[C@H](NC(=O)OC(C(C)C)C(C)C)C(=O)C(=O)NCc1cccs1 | – |
| – | – | 0.79 | – | 0.015 | – | CCCC[C@H](NC(=O)OC(C(C)C)C(C)C)C(=O)C(=O)Nc1ccnn1-c1ccccc1 | – |
| 130 | > 830 | 1.1 | 290 | 0.015 | 140 | CCCC[C@H](NC(=O)OC(C(C)C)C(C)C)C(=O)C(=O)Nc1ccnn1C1CCC1 | Ratio [2]: > 830 |
| – | – | – | – | 0.014 | – | CC(C)C(OC(=O)N[C@@H](CC1CCCCC1)C(=O)C(=O)NCc1cccs1)C(C)C | – |
| – | – | – | – | 0.0051 | – | CCCC[C@H](NC(=O)OC(C(C)C)C(C)C)C(=O)C(=O)Nc1ccon1 | – |
| – | – | – | – | 0.00254 | – | CCCC[C@H](NC(=O)OC(C(C)C)C(C)C)C(=O)C(=O)N[C@H](C)c1ccccc1 | – |
| 3.6 | – | – | – | 0.0017 | – | CCCC[C@H](NC(=O)OC(C(C)C)C(C)C)C(=O)C(=O)Nc1[nH]ncc1C(=O)OCC | – |
| – | – | 0.011 | – | 0.00041 | – | CCCC[C@H](NC(=O)OC(C(C)C)C(C)C)C(=O)C(=O)Nc1ccn(C)n1 | – |
| 2.3 | – | – | – | 0.00026 | – | CCCC[C@H](NC(=O)OC(C(C)C)C(C)C)C(=O)C(=O)Nc1[nH]nc2cccc(F)c12 | – |
